Among the data in the array DNA melting data of Ke et al. (doi:10.1101/2024.01.08.574731) are folding enthalpy and Tm values, retold here.

Series [1] is described as follows: folding enthalpy; higher = less favourable; fluorescence melt of hairpins on a sequencing array, two-state fit. The settings on record: sodium 0.088 M. An outline of the steps: (§1)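 Folding enthalpy and melting temperature were estimated with bootstrapped two-state fits and combined across four replicates by inverse-variance weighting, with fitted temperatures raised by 9.35 °C to match UV melts. The data were Cy3 fluorescence of library hairpins, with annealed Cy3 and quencher oligos, on a sequenced MiSeq flow cell in 50 mM Na-HEPES pH 8.0, 25 mM NaCl, imaged in 2.5 °C steps up to 60 °C and normalised to pre-quench Cy3 and control constructs.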

Series [2] is described as follows: melting temperature; fluorescence melt of hairpins on a sequencing array, two-state fit, raised by 9.35 °C to match UV melts. The settings on record: sodium 0.088 M. An outline of the steps: as §1

For GATGTGGGAAACCACATC (((((((....))))))), the folding enthalpy in series [1] was -42.1 kcal/mol. In addition, the Tm in series [2] was determined as 60.9 °C.

In the case of GATGTGGGAAACCGCATC ((((.((....)).)))), the folding enthalpy in series [1] is -46.4 kcal/mol. For the same sequence, the Tm in series [2] was determined as 51.9 °C.

For the sequence GATGTTGGAAACAATATC (((.(((....))).))), the folding enthalpy in series [1] was -27.1 kcal/mol. Besides, in series [2], the Tm came to 37.5 °C.

As to GATGTTGGAAACAATGTC ((..(((....)))..)), the folding enthalpy in series [1] was -17.1 kcal/mol. Besides, the Tm in series [2] worked out at 31.1 °C.

On to GATGTTGGAAACAGCATC ((((.((....)).)))), for which the folding enthalpy in series [1] is -25 kcal/mol. The Tm in series [2] was 45.5 °C.

Turning to GATTACCGAAAGGTTATC (((.(((....))).))), the folding enthalpy in series [1] is -26.1 kcal/mol. In series [2], the Tm was 42.4 °C.

As for GATTACGAAAGTAGAATC ((((((....)))..))), the folding enthalpy in series [1] was -14.4 kcal/mol. Further, the Tm in series [2] came out at 27.4 °C.

Take GATTACGGAAACGTAATC (((((((....))))))): the folding enthalpy in series [1] is -50.2 kcal/mol. In addition, the Tm in series [2] was determined as 55.5 °C.

In the case of GATTAGCGAAAGCTTATC (((.(((....))).))), the folding enthalpy in series [1] is -20.5 kcal/mol. Moreover, the Tm in series [2] was 39.1 °C.

Consider GATTATGGAAACATAATC (((((((....))))))), for which the folding enthalpy in series [1] is -38.2 kcal/mol. Moreover, the Tm in series [2] came out at 49.1 °C.

In the case of GATTATGGAAACGTAATC (((((.(....).))))), in series [1], the folding enthalpy was -36.5 kcal/mol. Also, the Tm in series [2] stood at 35.6 °C.

As to GATTCACGAAAGTGCATC (((.(((....))).))), the folding enthalpy in series [1] is -26.4 kcal/mol. Moreover, the Tm in series [2] is 40.2 °C.

On to GATTCACGAAAGTGGATC (((.(((....))).))), for which, in series [1], the folding enthalpy is -39.1 kcal/mol. For the same sequence, the Tm in series [2] stood at 52.5 °C.

GATTCAGGAAACTGGATC (((.(((....))).))): in series [1], the folding enthalpy is -36.7 kcal/mol. The Tm in series [2] turned out to be 41.9 °C.

Regarding GATTCCGAAAGGAAAATC ((((((....)))..))), the folding enthalpy in series [1] is -14 kcal/mol. Also, the Tm in series [2] was 32.3 °C.

Regarding GATTCCGAAAGGATATC ((((((....))).))), the folding enthalpy in series [1] was -20.7 kcal/mol. In addition, the Tm in series [2] was found to be 39.5 °C.

Consider GATTCCGGAAACGGAACC (.(((((....))))).), for which the folding enthalpy in series [1] was -13.6 kcal/mol. Further, in series [2], the Tm came out at 40.1 °C.

With GATTCGCGAAAGCGGATC (((.(((....))).))), the folding enthalpy in series [1] was -27.7 kcal/mol. In series [2], the Tm was 60.5 °C.

GATTGACGAAAGTCGATC (((.(((....))).))): in series [1], the folding enthalpy is -29.6 kcal/mol. The Tm in series [2] is 54.2 °C.

As to GATTGAGAAATCAATC ((((((....)))))), the folding enthalpy in series [1] was -25.9 kcal/mol. Also, the Tm in series [2] was 45.5 °C.

On to GATTGCCGAAAGGCATC (((.(((....)))))), for which the folding enthalpy in series [1] is -10.3 kcal/mol. In addition, the Tm in series [2] was 44.6 °C.

Consider GATTGCCGAAAGGCGATC (((.(((....))).))), for which, in series [1], the folding enthalpy was -28.4 kcal/mol. Besides, the Tm in series [2] came to 61.9 °C.

For the sequence GATTGCGAAAGCAAGATC ((((((....)))..))), the folding enthalpy in series [1] is -14.8 kcal/mol. Besides, the Tm in series [2] turned out to be 50.2 °C.

For the sequence GATTGCGAAAGCACAATC ((((((....)))..))), the folding enthalpy in series [1] is -10.8 kcal/mol. The Tm in series [2] was found to be 32.7 °C.

Turning to GATTGCGAAAGCACGATC ((((((....)))..))), in series [1], the folding enthalpy was -7.93 kcal/mol. For the same sequence, in series [2], the Tm worked out at 28.7 °C.

As for GATTTACGAAAGTAATC (((.(((....)))))), the folding enthalpy in series [1] was -17.8 kcal/mol. In series [2], the Tm is 32 °C.

Take GATTTAGAAATAAATC ((((((....)))))): the folding enthalpy in series [1] was -18.8 kcal/mol. For the same sequence, the Tm in series [2] stood at 34.4 °C.

Take GATTTCCGAAAGGACATC (((.(((....))).))): the folding enthalpy in series [1] was -27.1 kcal/mol. In addition, in series [2], the Tm was 38 °C.

On to GATTTCGGAAACGAAACC (.(((((....))))).), for which, in series [1], the folding enthalpy is -19.6 kcal/mol. In addition, in series [2], the Tm came out at 35.8 °C.

With GATTTGAAAAAATC (((((....))))), in series [1], the folding enthalpy is -13.9 kcal/mol. Further, the Tm in series [2] is 34 °C.

Consider GATTTGCGAAAGCAATC (((.(((....)))))), for which the folding enthalpy in series [1] was -12.6 kcal/mol. Besides, in series [2], the Tm came out at 40.3 °C.

Consider GATTTTGGAAACAAAACC (.(((((....))))).), for which the folding enthalpy in series [1] was -24.9 kcal/mol. Moreover, the Tm in series [2] was found to be 29.6 °C.

As for GATTTTGGAAACAAAATC (((((((....))))))), the folding enthalpy in series [1] was -46.4 kcal/mol. Further, the Tm in series [2] was 51.7 °C.

As for GCAAAACCGAAAGGTTGC (((..(((....)))))), in series [1], the folding enthalpy was -17.7 kcal/mol. Further, the Tm in series [2] came to 50 °C.

In the case of GCAAACCGAAAGGTCTGC (((.(((....))).))), the folding enthalpy in series [1] is -29.8 kcal/mol. Besides, the Tm in series [2] turned out to be 49.8 °C.

In the case of GCAAAGCGAAAGCACTGC (((..((....))..))), the folding enthalpy in series [1] is -13.7 kcal/mol. Besides, the Tm in series [2] was found to be 37.7 °C.

For the sequence GCAAAGCGAAAGCATGGC ((.(.((....)).).)), the folding enthalpy in series [1] was -10.3 kcal/mol. Further, the Tm in series [2] amounted to 38.3 °C.

With GCAAAGCGAAAGCATTGC ((((.((....)).)))), in series [1], the folding enthalpy is -21.1 kcal/mol. In series [2], the Tm stood at 58.9 °C.

As to GCAAAGCGAAAGCCGTGC (((..((....))..))), the folding enthalpy in series [1] was -11.4 kcal/mol. Moreover, in series [2], the Tm was 39.9 °C.

Regarding GCAAAGCGAAAGCCTGGC ((.(.((....)).).)), the folding enthalpy in series [1] is -8.7 kcal/mol. Besides, the Tm in series [2] came to 35 °C.

In the case of GCAAAGCGAAAGCGGTGC (((..((....))..))), the folding enthalpy in series [1] is -19.8 kcal/mol. In addition, the Tm in series [2] is 61.7 °C.

As for GCAAAGCGAAAGCGTCGC ((.(.((....)).).)), the folding enthalpy in series [1] was -23.7 kcal/mol. For the same sequence, the Tm in series [2] worked out at 60.2 °C.

Consider GCAAAGCGAAAGCTCAGC ((..(((....)))..)), for which the folding enthalpy in series [1] is -10.8 kcal/mol. For the same sequence, the Tm in series [2] amounted to 33.6 °C.

In the case of GCAAAGCGAAAGCTCGGC ((..(((....)))..)), the folding enthalpy in series [1] is -16.6 kcal/mol. For the same sequence, in series [2], the Tm came out at 36.5 °C.

For the sequence GCAAAGCGAAAGCTGCGC ((..(((....)))..)), the folding enthalpy in series [1] was -28.5 kcal/mol. The Tm in series [2] turned out to be 64.3 °C.

Take GCAAAGCGAAAGCTTAGC ((.((((....)))).)): the folding enthalpy in series [1] is -19 kcal/mol. In series [2], the Tm is 57.2 °C.

As to GCAAATACGAAAGTATGC (((..(((....)))))), in series [1], the folding enthalpy was -21.6 kcal/mol. The Tm in series [2] came to 38.7 °C.

Consider GCAAATGAAAATTTGC ((((((....)))))), for which, in series [1], the folding enthalpy is -45.3 kcal/mol. For the same sequence, the Tm in series [2] was 52.3 °C.

As for GCAAATGGAAACATTTGC (((((((....))))))), the folding enthalpy in series [1] is -40.9 kcal/mol. Also, the Tm in series [2] turned out to be 61.8 °C.

As to GCAACACGAAAGTGATGC (((.(((....))).))), the folding enthalpy in series [1] was -38.9 kcal/mol. In addition, the Tm in series [2] amounted to 59 °C.

As to GCAACACGAAAGTGGTGC (((.(((....))).))), in series [1], the folding enthalpy was -32.2 kcal/mol. In addition, the Tm in series [2] worked out at 68.6 °C.

Turning to GCAACAGGAAACTGTTAC (.(((((....))))).), in series [1], the folding enthalpy is -16.7 kcal/mol. Moreover, in series [2], the Tm was determined as 34 °C.

On to GCAACCCCGAAAGGGTGC (((..(((....)))))), for which, in series [1], the folding enthalpy is -19.2 kcal/mol. Besides, the Tm in series [2] was 55.8 °C.

GCAACCGAAAGGTAATGC ((((((....)))..))): the folding enthalpy in series [1] was -20.1 kcal/mol. Further, the Tm in series [2] was 38.6 °C.

Consider GCAACCGAAAGGTGTGC ((((((....))).))), for which, in series [1], the folding enthalpy was -23.2 kcal/mol. The Tm in series [2] worked out at 52.4 °C.
